Structures are written as SMILES. Bounds are passed on as bounds.

Type in all cases: functional, cell-based
Experiment [1] deals with PC-3. The experiment in a line: Cytotoxicity against human PC3 cells after 48 hrs by MTT assay. The settings on record: PC-3, 48 h. The essentials:
(§1)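 PC-3 kept in DMEM with 5% FBS, MCF-7 in RPMI-1640 with 15% FBS, both used at passages 10-20. Seeded at 1×10^4 cells/well, attached 24 h, then treated 48 h at 0.01-50 µM with final 1% DMSO, in triplicate. Wells PBS-washed, diluted MTT stock (1:10) added for 3.5 h, plates centrifuged before formazan read-out.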
Background: Tetrazolium dyes change colour on reduction, which living cells bring about.

Experiment [2] concerns MCF7. Briefly: Cytotoxicity against human MCF7 cells after 48 hrs by MTT assay. The settings on record: MCF7, 48 h. The essentials: as §1
Experiment [3] has as its system DU-145. Briefly: Cytotoxicity against human DU145 cells after 72 hrs by MTT assay. Particulars: DU-145, 72 h. Summed up:
(§2)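 ATCC-sourced lines grown at 37 °C, 5% CO2 in RPMI-1640 or DMEM with 5-10% FBS plus penicillin/streptomycin. Cells exposed to a range of doses for 72 h at 37 °C. MTT added, medium removed 4 h later, formazan dissolved in DMSO and read at 570-690 nm. IC50 from three independent assays, two wells each, via % viability.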

For experiment [4], the system named is LNCaP. The experiment in a line: Cytotoxicity against human LNCAP cells after 72 hrs by MTT assay. The essentials: as §2
Experiment [5] concerns MCF7. The experiment in a line: Cytotoxicity against human MCF7 cells after 72 hrs by MTT assay. Particulars: MCF7, 72 h. The essentials: as §2
Experiment [6] concerns PC-3. Briefly: Cytotoxicity against human PC3 cells after 72 hrs by MTT assay. The settings on record: PC-3, 72 h. Summed up:
as §2

Consider `C=CC[C@@H](OC(=O)C=C)c1cccc(Oc2ccccc2)c1`, for which the half-maximal inhibitory concentration (IC50) in experiment [1] and in experiment [2] was more than 50 µM in each case.

Take `O=C1C=CC[C@@H](c2ccc3ccccc3c2)O1`: the 50% inhibitory concentration (IC50) came out at 28 µM in experiment [3], 15 µM in experiment [4], 37 µM in experiment [5] and 12 µM in experiment [6].

In the case of `Cc1ccc2ccccc2c1[C@H]1CC=CC(=O)O1`, the IC50 in experiment [1] amounted to 0.13 µM; in experiment [2], 2.6 µM.

Take `O=C1C=CC[C@H](c2ccc3ccccc3c2)O1`: the IC50 in experiment [3] turned out to be 12 µM; in experiment [4] it was 11 µM; in experiment [5], 19 µM; in experiment [6] it was 3 µM.

With `O=C1C=CC[C@H](c2cnc3ccccc3c2)O1`, the IC50 worked out at 2.5 µM in experiment [1] and 3.2 µM in experiment [2].

As to `O=C1C=CC[C@H](c2cccc3ccccc23)O1`, the values for the IC50 in experiment [1] and in experiment [2] were 0.8 µM and 2.6 µM, respectively.

As for `O=C1C=CC[C@H](c2ccnc3ccccc23)O1`, the IC50 in experiment [1] is 9.8 µM; in experiment [2] it was 32.5 µM.

`C=CC[C@@H](OC(=O)C=C)c1c(C)ccc2ccccc12`: the values for the IC50 in experiment [1] and in experiment [2] were 8.8 µM and 10.4 µM, respectively.

Consider `C=CC[C@@H](OC(=O)C=C)c1cccc2ccccc12`, for which the values for the IC50 in experiment [1] and in experiment [2] were 22.9 µM and more than 50 µM, respectively.

Consider `O=C1C=CC[C@H](c2cccc(Oc3ccccc3)c2)O1`, for which the values for the IC50 in experiment [1] and in experiment [2] were 11 µM and more than 50 µM, respectively.

Take `C=CC[C@@H](OC(=O)C=C)c1cnc2ccccc2c1`: the half-inhibitory concentration (IC50) in experiment [1] stood at 16.3 µM; in experiment [2] it was 28.8 µM.

In the case of `C=CC[C@@H](OC(=O)C=C)c1ccnc2ccccc12`, the values for the IC50 in experiment [1] and in experiment [2] were 15 µM and 13.2 µM, respectively.

On to `Cc1ccc([C@H]2CC=CC(=O)O2)c2ccccc12`, for which the IC50 in experiment [1] turned out to be 0.05 µM; in experiment [2], 0.44 µM.

Regarding `C=CC[C@@H](OC(=O)C=C)c1ccc(C)c2ccccc12`, the IC50 in experiment [1] stood at 45 µM; in experiment [2], 33.1 µM.

Consider `O=C1C=CC[C@H](/C=C/c2ccccc2)O1` [GONIOTHALAMIN], for which the IC50 is 19 µM in experiment [3], 12 µM in experiment [4], 28 µM in experiment [5] and 4 µM in experiment [6].

By IC50 is commonly meant the concentration that inhibits the measured activity by half. Low values mean inhibition by little substance, high ones a need for much substance.

Values taken from ChEMBL document CHEMBL1139282, “6-Bicycloaryl substituted (S)- and (R)-5,6-dihydro-2H-pyran-2-ones: asymmetric synthesis, and anti-proliferative properties” (Bioorg Med Chem, 2009).
